The source made the active and inactive calls. No cut-off for these calls is given here.
Tests used:
[1] = target: Kallikrein-1 (Homo sapiens) (UniProt P06870); experiment: Inhibition of human KLK1 using Abz-KLRSSKQ-EDDnp as substrate at 10 to 100 uM preincubated for 5 mins followed by substrate addition by spectrofluorimetric analysis
How it was run: (§1)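 Residual-activity screen in 50 mM Tris–HCl, pH 7.5. Compound stocks in DMSO:H2O 1:1 were diluted to 10 µM final, and in some runs raised to 100 µM. Inhibitor was incubated with enzyme for 5 min at 37°C. Substrate was then added: Abz-KLRSSKQ-EDDnp for KLK1, KLK5 and KLK6, or Abz-KLYSSKQ-EDDnp for KLK7. Fluorescence was read at ex 320 nm, em 420 nm and compared with an inhibitor-free control.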

[2] = target: Kallikrein-7 (Homo sapiens) (UniProt P49862); experiment: Inhibition of human KLK7 using Abz-KLYSSKQ-EDDnp as substrate at 10 to 100 uM preincubated for 5 mins followed by substrate addition by spectrofluorimetric analysis; how it was run: as §1
[3] = Solubility in aqueous buffer solution at >1 uM; type: physicochemical
How it was run: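 Solubility was tested in the aqueous assay buffer (50 mM Tris–HCl, pH 7.5) before enzymatic assays, at concentrations above 1.0 µM.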

[4] = target: Kallikrein-5 (Homo sapiens) (UniProt Q9Y337); experiment: Inhibition of human KLK5 using Abz-KLRSSKQ-EDDnp as substrate at 10 to 100 uM preincubated for 5 mins followed by substrate addition by spectrofluorimetric analysis; how it was run: as §1
[5] = target: Kallikrein-6 (Homo sapiens) (UniProt Q92876); experiment: Inhibition of human KLK6 using Abz-KLRSSKQ-EDDnp as substrate at 10 to 100 uM preincubated for 5 mins followed by substrate addition by spectrofluorimetric analysis; how it was run: as §1
[6] = target: Kallikrein-7 (Homo sapiens) (UniProt P49862); experiment: Inhibition of human KLK7 using Abz-KLYSSKQ-EDDnp as substrate at 10 uM preincubated for 5 mins followed by substrate addition by spectrofluorimetric analysis; how it was run: as §1
[7] = target: T1, Kallikrein-5 (Homo sapiens, UniProt Q9Y337); experiment: Inhibition of human KLK5 using Abz-KLRSSKQ-EDDnp as substrate preincubated for 5 mins followed by substrate addition by spectrofluorimetric analysis
T1 sequence (Q9Y337 whole entry): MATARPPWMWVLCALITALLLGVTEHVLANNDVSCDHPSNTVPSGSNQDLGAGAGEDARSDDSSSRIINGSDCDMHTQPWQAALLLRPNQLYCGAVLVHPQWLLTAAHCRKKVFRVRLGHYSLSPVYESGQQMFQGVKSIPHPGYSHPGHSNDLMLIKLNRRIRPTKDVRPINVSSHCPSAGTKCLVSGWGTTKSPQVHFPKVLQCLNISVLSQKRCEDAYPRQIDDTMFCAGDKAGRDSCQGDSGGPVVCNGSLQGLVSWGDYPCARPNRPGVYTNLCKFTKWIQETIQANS
How it was run: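 Assay in 50 mM Tris–HCl, pH 7.5, with 0.02 µg human KLK5 and inhibitor incubated 5 min at 37°C before adding Abz-KLRSSKQ-EDDnp. Fluorescence was read at ex 320 nm, em 420 nm. IC50 came from rates at five or more inhibitor concentrations across 0.01–1.0 µM. Values are means ± SD of three independent experiments.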

[8] = target: Kallikrein-6 (Homo sapiens) (UniProt Q92876); experiment: Inhibition of human KLK6 using Abz-KLRSSKQ-EDDnp as substrate at 10 uM preincubated for 5 mins followed by substrate addition by spectrofluorimetric analysis; how it was run: as §1
[9] = target: Kallikrein-5 (Homo sapiens) (UniProt Q9Y337); experiment: Inhibition of human KLK5 using Abz-KLRSSKQ-EDDnp as substrate at 10 uM preincubated for 5 mins followed by substrate addition by spectrofluorimetric analysis; how it was run: as §1
[10] = target: Kallikrein-1 (Homo sapiens) (UniProt P06870); experiment: Inhibition of human KLK1 using Abz-KLRSSKQ-EDDnp as substrate at 10 uM preincubated for 5 mins followed by substrate addition by spectrofluorimetric analysis; how it was run: as §1
[11] = target: T1, Kallikrein-5; experiment: Competitive inhibition of human KLK5 using Abz-KLRSSKQ-EDDnp as substrate preincubated for 5 mins followed by substrate addition by Lineweaver-Burk plot analysis
How it was run: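 Human KLK5 (0.02 µg) was preincubated with inhibitor for 5 min at 37°C in 50 mM Tris–HCl, pH 7.5. Reaction was started with FRET substrate Abz-KLRSSKQ-EDDnp and read by fluorescence (ex 320 nm, em 420 nm). Initial rates were measured without inhibitor and at four inhibitor concentrations. Ki was taken as the x-intercept of 1/V0 versus inhibitor concentration at constant substrate. Mode was assigned from Lineweaver–Burk plots.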

[12] = target: Kallikrein-1 (Homo sapiens) (UniProt P06870); experiment: Inhibition of human KLK1 using Abz-KLRSSKQ-EDDnp as substrate at >1 uM preincubated for 5 mins followed by substrate addition by spectrofluorimetric analysis
[13] = target: Kallikrein-5 (Homo sapiens) (UniProt Q9Y337); experiment: Inhibition of human KLK5 using Abz-KLRSSKQ-EDDnp as substrate at >1 uM preincubated for 5 mins followed by substrate addition by spectrofluorimetric analysis
[14] = target: Kallikrein-6 (Homo sapiens) (UniProt Q92876); experiment: Inhibition of human KLK6 using Abz-KLRSSKQ-EDDnp as substrate at >1 uM preincubated for 5 mins followed by substrate addition by spectrofluorimetric analysis
[15] = target: Kallikrein-7 (Homo sapiens) (UniProt P49862); experiment: Inhibition of human KLK7 using Abz-KLYSSKQ-EDDnp as substrate at >1 uM preincubated for 5 mins followed by substrate addition by spectrofluorimetric analysis

Chain of Kallikrein-7 (Homo sapiens) (P49862 30-253 limits assumed): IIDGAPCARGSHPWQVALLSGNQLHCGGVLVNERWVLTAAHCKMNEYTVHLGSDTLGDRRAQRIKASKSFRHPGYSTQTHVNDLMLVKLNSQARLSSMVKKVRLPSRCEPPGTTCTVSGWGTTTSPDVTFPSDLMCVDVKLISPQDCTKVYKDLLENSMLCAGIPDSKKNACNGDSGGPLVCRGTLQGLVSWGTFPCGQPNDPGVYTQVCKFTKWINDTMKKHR
Chain of Kallikrein-1 (Homo sapiens) (P06870 25-262 limits assumed): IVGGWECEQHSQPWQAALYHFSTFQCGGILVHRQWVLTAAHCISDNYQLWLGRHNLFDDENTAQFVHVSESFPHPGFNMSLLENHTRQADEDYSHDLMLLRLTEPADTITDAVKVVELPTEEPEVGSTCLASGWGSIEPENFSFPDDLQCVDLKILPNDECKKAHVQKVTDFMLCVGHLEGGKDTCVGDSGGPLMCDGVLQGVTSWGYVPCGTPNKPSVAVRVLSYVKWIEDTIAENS

Row | Compound | inhibition [1] | inhibition [2] | solubility [3] | inhibition [4] | inhibition [5] | inhibition [6] | IC50 [7] [nM] | inhibition [8] | inhibition [9] | inhibition [10] | Ki [11] [nM] | inhibition [12] | inhibition [13] | inhibition [14] | inhibition [15]
1 | CC(C)(C)OC(=O)N[C@@H](Cc1ccccc1)[C@@H](O)CC(=O)N1CCC[C@H]1C(=O)O | inactive | inactive | soluble | inactive | inactive | – | – | – | – | – | – | – | – | – | –
2 | CC(C)[C@H](NC(=O)C[C@H](O)[C@H](Cc1ccccc1)NC(=O)OC(C)(C)C)C(=O)O | inactive | inactive | soluble | inactive | inactive | – | – | – | – | – | – | – | – | – | –
3 | CC(C)(C)OC(=O)N[C@@H](Cc1ccccc1)[C@@H](O)CC(=O)N[C@@H](Cc1ccccc1)C(=O)O | inactive | inactive | soluble | inactive | inactive | – | – | – | – | – | – | – | – | – | –
4 | COC(=O)[C@@H](NC(=O)C[C@H](O)[C@H](Cc1ccccc1)NC(=O)OC(C)(C)C)C(C)C | – | – | soluble | – | – | inactive | 115 | inactive | Active | inactive | 130 | – | – | – | –
5 | COC(=O)[C@@H]1CCCN1C(=O)C[C@H](O)[C@H](Cc1ccccc1)NC(=O)OC(C)(C)C | – | – | soluble | – | – | inactive | 122 | inactive | Active | inactive | 130 | – | – | – | –
6 | CC(C)(C)OC(=O)N[C@@H](Cc1ccccc1)[C@@H](O)CC(=O)N1CCC[C@H]1C(=O)N[C@H]1CO[C@H]2[C@@H]1OC[C@H]2OCc1ccccc1 | – | – | Insoluble | – | – | – | – | – | – | – | – | inactive | inactive | inactive | inactive
7 | CC(C)[C@H](NC(=O)C[C@H](O)[C@H](Cc1ccccc1)NC(=O)OC(C)(C)C)C(=O)N[C@H]1CO[C@H]2[C@@H]1OC[C@H]2OCc1ccccc1 | – | – | Insoluble | – | – | – | – | – | – | – | – | inactive | inactive | inactive | inactive
8 | CC(C)(C)OC(=O)N[C@@H](Cc1ccccc1)[C@@H](O)CC(=O)N[C@@H](Cc1ccccc1)C(=O)N[C@H]1CO[C@H]2[C@@H]1OC[C@H]2OCc1ccccc1 | – | – | Insoluble | – | – | – | – | – | – | – | – | inactive | inactive | inactive | inactive
9 | COC(=O)[C@H](Cc1ccccc1)NC(=O)C[C@H](O)[C@H](Cc1ccccc1)NC(=O)OC(C)(C)C | – | – | soluble | – | – | inactive | 112 | inactive | Active | inactive | 120 | – | – | – | –
